Source: PubChem BioAssay (Broad Institute)
A selection follows.
PGC1a Ac signal: raises PGC1a acetylation signal in U2OS cells. activation, % at 15.6 µM. 350,000 tested, 0.21% active. U2OS PGC1a acetylation AlphaScreen, overnight;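 active means every replicate reaching activation of at least 50%, whatever the mean replicate activation; inconclusive means replicates that disagree or another doubt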;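 further: hits raise the AlphaScreen acetylation signal above neutral controls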
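Incubation: overnight compound treatment, 37 °C. System: U2OS cells transduced with flag-tagged PGC1a and GCN5 acetyltransferase. Detection: AlphaScreen lysate read. Compound: single-point compound dosing.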
G6PC hep suppr: PGC-1a acetylation activator altering hepatocyte G6PC expression; shares compounds with PGC1a Ac signal; 240 tested, under 10 active; AID 743463; primary mouse hepatocytes, G6PC mRNA qPCR, forskolin; G6PC suppression (normalized activity, % of positive control; higher = more suppression), % at 26 µM;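 active means dose curves showing G6PC suppression whose half-maximal dose is at most twice the top valid dose; inconclusive means flat curves with moderate negative activity, or unreliable fits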;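 further: G6PC expression relative to GAPDH housekeeping gene as delta delta Ct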
PCK1 hep suppr: hepatocyte PCK1 expression change via PGC-1a acetylation activation | shares compounds with PGC1a Ac signal | primary mouse hepatocytes, PCK1 mRNA qPCR, forskolin-stimulated | PCK1 expression decrease, unspecified at 26 µM | 230 tested, under 10 active | AID 743465;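 active means compounds lowering PCK1 expression whose fitted half-maximal concentration is at most twice the top tested dose; inconclusive means flat fit with moderate opposite-direction effect, or poor fit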;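 further: higher delta delta Ct means lower PCK1 expression so positive values indicate hits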
PGC1a hep suppr: PGC-1a acetylation activators affecting PGC-1a expression in hepatocytes | shares compounds with PGC1a Ac signal | primary mouse hepatocytes, PGC-1a mRNA qPCR, forskolin; top dose 26 µM | max activity (PGC-1a expression decrease), % | 240 tested, under 10 active | AID 743467;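 active means compound lowering PGC-1a expression with fitted half-maximal concentration at most twice its top tested dose; inconclusive means flat curve with moderate opposite-direction effect, or poor fit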
Each line names hits and unclear results; the compound was inactive in the other large screens (follow-up assays come after a bar, where shown).

CC(Oc1ccc(Cl)cc1Cl)c1nc(-c2ccc(NC(=O)c3cccnc3)cc2)no1 (centres undefined)	PGC1a Ac signal 88 | G6PC hep suppr inactive | PCK1 hep suppr inactive | PGC1a hep suppr inconclusive
CCCCN(CCCC)S(=O)(=O)c1ccc2oc(C(=O)N3CCOCC3)c(C)c2c1	PGC1a Ac signal 102 | G6PC hep suppr inactive | PCK1 hep suppr inactive | PGC1a hep suppr inactive
O=C(COc1ccc(Br)cc1)NCCNC(=O)c1cccnc1	none
Cc1ccc(S(=O)(=O)N[C@H]2C=C[C@@H](CC(=O)NCCN3CCCCC3)O[C@H]2CO)cc1	none | PCK1 hep suppr inactive | PGC1a hep suppr inactive
Cc1nonc1NC(=O)CSc1nc(C2CCCCC2)nc2ccccc12	none
O=C(NCc1cccs1)c1ccc(Cl)c(S(=O)(=O)N2CCCC2)c1	PGC1a Ac signal inconclusive | G6PC hep suppr inactive | PGC1a hep suppr inconclusive
CNC[C@@H]1OCCCC[C@H](C)Oc2ccc(NS(=O)(=O)c3cccs3)cc2C(=O)N([C@H](C)CO)C[C@@H]1C	none
CCOC(=O)C(C)n1cnc2c(nnn2-c2ccc(C)cc2)c1=O (centres undefined)	none | G6PC hep suppr inactive | PCK1 hep suppr inactive | PGC1a hep suppr inconclusive
Cc1nc(Nc2ccc(S(N)(=O)=O)cc2)sc1C(=O)Nc1ccccc1	none
CCn1nccc1C(=O)Nc1ccccc1OC	none
O=S1(=O)CCC(N=Cc2ccc(-c3ccc(Cl)cc3)o2)C1 (centres undefined)	none
O=C(CSc1nc(O)cc(=O)n1-c1ccccc1)N1CCCCC1	none
CCCOC(=O)c1ccc(-n2nnnc2SCC(=O)N2CCCCC2)cc1	none
COc1ccc(OC)c(C(=O)/C=C/c2ccccc2C(F)(F)F)c1	none
CC(=O)ON=C1C=CC(=C(C#N)c2ccccc2)C=C1	none
Cc1noc(C)c1S(=O)(=O)Nc1ccc2c(c1)C(=O)N([C@@H](C)CO)C[C@@H](C)[C@@H](CN(C)Cc1ccc3c(c1)OCO3)OCCCC[C@@H](C)O2	none | G6PC hep suppr inactive | PCK1 hep suppr inactive | PGC1a hep suppr inconclusive
COc1ccc(S(=O)(=O)N(Cc2cc3ccc(OC)cc3[nH]c2=O)CC2COCCO2)cc1 (centres undefined)	none
C[C@@H]1CN([C@H](C)CO)C(=O)c2c(c3ccccc3n2C)-c2ccccc2CO[C@@H]1CN(C)C(=O)Nc1ccccc1C(F)(F)F	PGC1a Ac signal 96 | G6PC hep suppr inactive | PCK1 hep suppr inactive | PGC1a hep suppr inactive
COc1ccc(-c2cnc3c(c2)C(=O)N([C@H](C)CO)C[C@@H](C)[C@@H](CN(C)C(=O)Nc2c(C)noc2C)O3)cc1	none
CCC(=O)N(CC)c1nc(-c2ccc(OC)cc2)cs1	none | G6PC hep suppr inactive | PCK1 hep suppr inactive | PGC1a hep suppr inactive
C[C@H](CO)N1C[C@H](C)[C@@H](CN(C)CC2CCCCC2)Oc2c(NC(=O)c3nc4ccccc4s3)cccc2C1=O	none
CC(=O)Nc1ccc(NC(=O)CN(c2cc(Cl)ccc2Cl)S(C)(=O)=O)cc1	PGC1a Ac signal 117 | G6PC hep suppr inactive | PGC1a hep suppr inactive
Cc1cc(Cl)ccc1OCC(=O)Nc1cccc(S(=O)(=O)NC2=NCCCCC2)c1	none
Cc1ccc(Sc2ncnc3onc(C)c23)c(C)c1	none
Cc1ccc(C)c(NC(=O)c2nnn(Cc3ccccc3)c2N)c1	none
CC(C)Cn1cnc2c(N)nc3ccccc3c21	none
O=C(Nc1ccc(-c2noc(-c3cccs3)n2)cc1)c1cccnc1	PGC1a Ac signal 137 | G6PC hep suppr inactive | PCK1 hep suppr inactive | PGC1a hep suppr inconclusive
O=C(O)CSc1nnc(COc2cccc3ccccc23)o1	none
O=C(NCc1ccccc1)N1CCC(n2cnc3cc(F)ccc32)CC1	PGC1a Ac signal 138 | PCK1 hep suppr inactive | PGC1a hep suppr inactive
CCOC(=O)/C(C#N)=N/Nc1ccc(S(=O)(=O)Nc2cc(OC)nc(OC)n2)cc1	none
CCOC(=O)c1c(C)n(C)c2cc(Br)c(O)c(O)c12	none
C[C@@H]1CN([C@@H](C)CO)C(=O)c2cc(NC(=O)c3ccncc3)ccc2O[C@@H](C)CCCCO[C@@H]1CN(C)Cc1ccncc1	none
CCN(CC)CCNc1nc(-c2ccc(OC)cc2)c(-c2ccc(OC)cc2)s1	none
OC(CN1c2ccccc2Sc2ccccc21)Cn1nnc2ccccc21 (centres undefined)	PGC1a Ac signal 76 | PCK1 hep suppr inactive | PGC1a hep suppr inactive
c1ccc(-c2c(-c3ccccc3)n(Cc3ccco3)c3ncnc(NCCCn4ccnc4)c23)cc1	PGC1a Ac signal 125 | G6PC hep suppr inactive | PCK1 hep suppr inactive | PGC1a hep suppr inactive
C[C@@H]1CN([C@H](C)CO)C(=O)CCCn2nncc2CO[C@H]1CN(C)C(=O)C1CC1	none
C[C@@H]1CN([C@@H](C)CO)C(=O)CCCn2cc(nn2)CO[C@H]1CN(C)Cc1ccncc1	none
Cc1nc(N(CCO)C2CCCCC2)c2nnn(Cc3ccccc3)c2n1	none
CCN1CCN(Cc2ccc(NC(=O)c3ccc(C)c(NC(=O)c4cncc(-c5cccs5)c4)c3)cc2C(F)(F)F)CC1	none
CCn1c(Cl)c(C=O)s/c1=N\S(=O)(=O)c1ccccc1	none
CCN(CC)c1ccc(N)cc1S(=O)(=O)Nc1ccccc1OC	PGC1a Ac signal 57 | G6PC hep suppr inactive | PCK1 hep suppr inactive | PGC1a hep suppr inactive
Cc1cc2nc(/C=C/c3cccnc3)[nH]c2cc1C	none
CCc1nccn1S(=O)(=O)c1cc(C)c(OC)cc1C	none
Cn1ncc(C(=O)Nc2ccc(Cl)cc2)c1C(F)(F)F	none
O=C(C[C@H]1CC[C@@H](NC(=O)c2ccccc2)[C@H](CO)O1)Nc1ccc(-c2ccccc2)cc1	none
COC(=O)CSc1nc(-c2ccccc2)cc(-c2ccco2)c1C#N	PGC1a Ac signal 67 | G6PC hep suppr inactive | PCK1 hep suppr inactive | PGC1a hep suppr inactive
Cc1cc(=O)[nH]c(SCC(=O)N2CCc3ccccc3C2)n1	none
CC(C)Oc1ccc2nnnn2n1	none
O=C(Cn1c(CN2CCCCC2)nc2ccccc2c1=O)Nc1ccccc1	none | G6PC hep suppr inactive | PCK1 hep suppr inactive | PGC1a hep suppr inactive
COc1ccc(NC(=O)N(C)C[C@H]2OCc3ccccc3-c3c(n(C)c4ccccc34)C(=O)N([C@@H](C)CO)C[C@H]2C)c(OC)c1	PGC1a Ac signal 85 | G6PC hep suppr inactive | PCK1 hep suppr inactive | PGC1a hep suppr inactive
CO[C@H]1CN(C)C(=O)c2cc(NC(C)=O)ccc2OC[C@@H](C)N(CC2CCCCC2)C[C@@H]1C	none
Fc1ccc(CNC(=S)NCc2ccc(F)cc2)cc1	none
CCOC(=O)CNS(=O)(=O)c1cc(-c2nnc(Nc3ccc4c(c3)OCO4)c3ccccc23)ccc1C	PGC1a Ac signal 168 | G6PC hep suppr inactive | PCK1 hep suppr inactive | PGC1a hep suppr inactive
COc1cc(NC(=O)CCN2CCN(C)CC2)cc(OC)c1	none
Cc1oc2c(c1C(=O)c1ccccc1)C(=O)C(=O)c1ccccc1-2	none
Cc1cc(NS(=O)(=O)c2ccc(NC(=O)COc3c(C)cc(Br)cc3C)cc2)no1	none
CCN(CC)CC(=O)N1c2ccccc2CCc2ccc(NC(=O)c3cc(OC)c(OC)c(OC)c3)cc21	none | G6PC hep suppr inactive | PCK1 hep suppr inconclusive | PGC1a hep suppr inactive
CCN(C(=O)COC(=O)/C=C/c1cccc(Cl)c1)c1c(N)n(Cc2ccccc2)c(=O)[nH]c1=O	none
Cc1ccccc1Cn1cc(NC(=O)c2cc(-c3cccs3)on2)cn1	PGC1a Ac signal inconclusive | PCK1 hep suppr inactive | PGC1a hep suppr inactive
